According to ChEMBL document CHEMBL1130334, “Effect of plasma protein binding on in vivo activity and brain penetration of glycine/NMDA receptor antagonists” (J Med Chem, 1997):

Tests used:
Glutamate NMDA receptor = assay: Affinity for the glycine binding site on rat N-methyl-D-aspartate glutamate receptor 1, determined by displacement of the glycine site antagonist [3H]L-689,560 from rat cortical membranes; assay type: cell membranes, Membrane
Albumin = Albumin (Homo sapiens, UniProt P02768); assay: Human serum albumin index was measured by retention time on an HPLC column containing human albumin
Procedure, shortened: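 HPLC on a column containing human serum albumin. Retention volume of each compound is divided by that of a reference standard and normalized so the standard equals 100.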

[1] = Partition coefficient (logP); assay type: physicochemical; conditions: octanol/water
Procedure, shortened: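 Octanol/pH 7.4 buffer partition; values were either measured or calculated from tables of π values.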

[2] = target: Glutamate NMDA receptor (Rattus norvegicus) (UniProt P35439+Q00959+Q00960+Q00961+Q62645+Q8VHN2+Q9R1M7); assay: Protein binding index(PBI) reflects the relative displacement of [3H]glycine from rat cortical membranes in the presence and absence of 0.2% human serum albumin; assay type: cell membranes; conditions: Membrane
Procedure, shortened: (§1)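 [³H]glycine displacement from rat cortical membranes, with and without 0.2% (w/v) human serum albumin. Separation by centrifugation. Index = IC50 with albumin / IC50 without albumin.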

Mus musculus [3] = assay: Anticonvulsant activity measured by its ability to protect against audiogenic seizure in DBA/2 mice when dosed intraperitoneally 30 min prior to seizure induction.; assay type: functional; conditions: ip
Procedure, shortened: (§2)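 DBA/2 mice, compound dosed intraperitoneally 30 min before induction of audiogenic seizures. Reported as ED50 (mg/kg and μmol/kg) or as number protected/number tested at a single dose. For some compounds the test was run 10 min after dosing.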

Rattus norvegicus = species: Rattus norvegicus; assay: Clearance into cortex from rat plasma or PBS; assay type: ADME, organism-based; conditions: in vivo
Procedure, shortened: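 Rat in situ brain perfusion (Takasato method, Gratton modifications). Compound is dissolved in phosphate-buffered saline and perfused 10 s, or dissolved in rat plasma and perfused 60 s. Drug in cortex is measured and clearance from the perfusate into cortex is calculated (mL s⁻¹ g⁻¹ × 10⁴). Mean with SEM, n = 4.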

Mus musculus [4] = assay: Anti convulsant activity of compound was measured by its ability to protect against audiogenic seizure in DBA/2 mice when dosed intraperitoneally 30 min prior to seizure induction.; assay type: functional; conditions: ip; procedure, shortened: as §2
[5] = Protein binding index(PBI) is the ratio of binding affinities for the displacement of [3H]-glycine from rat cortical membranes in the presence and absence of 0.2% human serum albumin; assay type: functional, cell membranes; conditions: Membrane; procedure, shortened: as §1

Albumin, sequence (P02768 whole entry): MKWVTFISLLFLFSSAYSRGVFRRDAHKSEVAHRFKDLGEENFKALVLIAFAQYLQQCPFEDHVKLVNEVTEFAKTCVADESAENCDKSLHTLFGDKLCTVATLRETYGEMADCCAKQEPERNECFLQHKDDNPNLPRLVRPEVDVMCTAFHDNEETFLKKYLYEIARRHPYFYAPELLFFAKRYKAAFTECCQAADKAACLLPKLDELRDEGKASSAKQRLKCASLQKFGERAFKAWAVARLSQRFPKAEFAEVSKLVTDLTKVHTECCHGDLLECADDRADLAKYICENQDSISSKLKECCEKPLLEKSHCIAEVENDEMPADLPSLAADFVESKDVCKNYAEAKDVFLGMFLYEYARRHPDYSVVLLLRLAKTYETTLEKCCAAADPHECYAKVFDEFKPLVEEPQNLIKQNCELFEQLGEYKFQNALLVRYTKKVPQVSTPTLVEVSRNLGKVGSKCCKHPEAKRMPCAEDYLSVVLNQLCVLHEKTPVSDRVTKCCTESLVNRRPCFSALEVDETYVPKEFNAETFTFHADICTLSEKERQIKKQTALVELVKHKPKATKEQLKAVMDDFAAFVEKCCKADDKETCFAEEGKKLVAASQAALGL

SMILES | IC50 (Glutamate NMDA receptor) [nM] | HSAI (Albumin) | further results
CCOC(=O)c1c(O)c2ccc(I)cc2[nH]c1=O | 30000 | 7 | –
Oc1nc2cc(Cl)ccc2c(O)c1-c1cccc(-n2ccc3ccccc32)c1 | – | 322 | –
Oc1nc2cc(Cl)ccc2c(O)c1-c1ccsc1 | 352 | 11 | –
Oc1nc2cc(Cl)ccc2c(O)c1-c1cccc(NCc2ccsc2)c1 | – | 68 | –
Cn1cccc1-c1c(O)nc2cc(Cl)ccc2c1O | 818 | 3 | –
Cc1cn(-c2c(O)nc3cc(Cl)ccc3c2O)c2ccccc12 | – | 57 | –
N[C@H](Cc1cc(I)c(OCCc2ccc(O)cc2)c(I)c1)C(=O)O | 426 | 16 | logP [1]: 2; PBI [2]: 41
Cc1ccc(Oc2cccc(-c3c(O)nc4cc(Cl)ccc4c3O)c2)cc1 | 7.8 | 310 | –
O=C(c1c(O)nc2cc(Cl)ccc2c1O)C1CC1 | – | 6 | logP [1]: 0.35
CSc1ccc(Cc2cccc(-c3c(O)nc4cc(Cl)ccc4c3O)c2)cc1 | 2.4 | 267 | –
O=C(OCCc1ccsc1)c1c(O)nc2cc(Cl)ccc2c1O | 3000 | 45 | –
Nc1c(-c2ccccc2)c(O)nc2cc(Cl)ccc12 | – | – | PBI [2]: 3.7
Oc1nc2cc(Cl)ccc2c(O)c1-c1cccc(Oc2ccsc2)c1 | – | – | ED50 (Mus musculus [3]): 0.75 mg/kg; PBI [2]: 127
Oc1nc2cc(Cl)ccc2c(O)c1-c1ccc(F)cc1 | 658 | 8 | –
Oc1nc2ccccc2c(O)c1-c1ccccc1 | – | – | ED50 (Mus musculus [3]): 10.9 mg/kg; PBI [2]: 3.1
COCOc1ccc(Cc2cccc(-c3c(O)c4ccc(Cl)cc4[nH]c3=O)c2)cc1 | 2.2 | 78 | logP [1]: 3.34; ED50 (Mus musculus [4]): 0.5 mg/kg
O=C(OCCc1cccs1)c1c(O)nc2cc(Cl)ccc2c1O | – | 44 | –
CN(C)Cc1sccc1Oc1cccc(-c2c(O)nc3cc(Cl)ccc3c2O)c1 | 32.6 | 13 | –
Oc1nc2cc(Cl)ccc2c(O)c1-c1ccco1 | – | 6 | –
C=C(C)COc1cccc(-c2c(O)nc3cc(Cl)ccc3c2O)c1 | 10.9 | 31 | –

SMILES | IC50 (Glutamate NMDA receptor) [nM] | HSAI (Albumin) | further results
CCOC(=O)c1c(O)c2ccc([N+](=O)[O-])cc2[nH]c1=O | – | 1 | –
CNCc1ccc(Cc2cccc(-c3c(O)nc4cc(Cl)ccc4c3O)c2)cc1 | 124 | 13 | –
Oc1nc2cc(Cl)ccc2c(O)c1-c1cccc(OCC2CC2)c1 | 37.8 | 21 | –
COc1ccc(CCOc2c(I)cc(C[C@@H](N)C(=O)O)cc2I)cc1 | 545 | 32 | logP [1]: 2.65; PBI [2]: 11.7
O=C(c1ccc(Cl)s1)c1c(O)nc2cc(Cl)ccc2c1O | 1520 | 26 | –
Oc1nc2cc(Cl)ccc2c(O)c1-c1cccc(Cc2cccc3ccccc23)c1 | 27.9 | 629 | –
O=[N+]([O-])c1cc([N+](=O)[O-])c2nc(O)c(O)nc2c1 | – | 4 | –
Oc1nc2cc(Cl)ccc2c(O)c1-c1ccc2c(c1)Oc1ccccc1O2 | – | 260 | logP [1]: 4.5
Oc1nc2cc(Cl)ccc2c(O)c1-c1cccc(Cc2ccoc2)c1 | 8.9 | 50 | –
C=C(C)COc1cccc(C2=C(O)/C(=C/CC)NC2=O)c1 | – | 13 | PBI [5]: 12.1
COc1ccc(Cc2cccc(-c3c(O)c4ccc(Cl)cc4[nH]c3=O)c2)cc1 | 4.5 | 97 | logP [1]: 2.81; ED50 (Mus musculus [3]): 0.7 mg/kg; PBI [2]: 193
COc1cccc(-c2c(O)nc3cc(Cl)ccc3c2O)c1 | 204 | 10 | –
O=C(c1ccc(Br)s1)c1c(O)nc2cc(Cl)ccc2c1O | 954 | 40 | –
Oc1nc2cc(Cl)ccc2c(O)c1-c1cccc(Cc2ccc(CCN3CCOCC3)cc2)c1 | 9 | 49 | logP [1]: 3.01
Cc1ccc(-c2c(O)nc3cc(Cl)ccc3c2O)cc1 | 391 | 13 | –
COc1ccccc1Cc1cccc(-c2c(O)nc3cc(Cl)ccc3c2O)c1 | 8 | 118 | –
O=c1[nH]c2cc(Cl)c(Cl)c([N+](=O)[O-])c2[nH]c1=O [LICOSTINEL] | 2.8 | 28 | ED50 (Mus musculus [3]): 3.3 mg/kg
COCCOCOc1ccc(Cc2cccc(-c3c(O)nc4cc(Cl)ccc4c3O)c2)cc1 | 3.6 | 56 | –
O=C1Nc2cc(Cl)ccc2CC1[N+](=O)[O-] (configuration not stated) | – | 7 | logP [1]: 0.62; ED50 (Mus musculus [3]): 13.5 mg/kg
Oc1nc2cc(Cl)ccc2c(O)c1-c1cccc(Cc2ccccc2)c1 | – | – | ED50 (Mus musculus [3]): 1.3 mg/kg; PBI [2]: 758

Further lines, with some results ahead:

IC50 (Glutamate NMDA receptor) [nM] | HSAI (Albumin) | SMILES | further results
11.7 | 140 | CN(Cc1cccc(-c2c(O)nc3cc(Cl)ccc3c2O)c1)c1ccccc1 | –
– | 82 | O=c1[nH]c2cc(Cl)ccc2c(O)c1-c1cccc(Oc2ccsc2)c1 | logP [1]: 2.75
684 | 42 | CC/C=C1\NC(=O)C(c2cccc(Oc3ccccc3)c2)=C1O | PBI [2]: 32
– | 15 | Oc1ccccc1-c1cc2ccc(Cl)cc2nc1O | PBI [2]: 8.2
– | 126 | O=c1[nH]c2cc(Cl)ccc2c(O)c1-c1cccc(Cc2ccccc2)c1 | logP [1]: 2.83
– | 70 | Oc1nc2cc(Cl)ccc2c2oc3ccccc3c12 | logP [1]: 4.34; PBI [2]: 28.5
36.4 | 142 | O=C(CCc1c(C(=O)O)[nH]c2cc(Cl)cc(Cl)c12)Nc1ccccc1 | –
3.6 | 58 | O=C(c1ccccc1)c1cccc(-c2c(O)nc3cc(Cl)ccc3c2O)c1 | –
1.3 | 163 | Cc1ccccc1Oc1cccc(-c2c(O)nc3cc(Cl)ccc3c2O)c1 | –
– | 6 | C=CCOC(=O)c1c(O)c2ccc(Cl)cc2[nH]c1=O | –
– | 103 | CCc1cc(Cl)cc2nc(O)c(-c3ccccc3)c(O)c12 | –
42.7 | 75 | CC(=O)c1cc(Cc2cccc(-c3c(O)c4ccc(Cl)cc4[nH]c3=O)c2)ccc1O | –
2230 | 59 | O=C(c1c(O)nc2cc(Cl)ccc2c1O)c1csc2ccccc12 | –
– | 2 | O=C(O)c1cc(O)c2ccc(Cl)cc2n1 [7-CHLOROKYNURENIC ACID] | logP [1]: 1.15
6750 | 7 | Nc1c(-c2ccccc2)c(=O)[nH]c2cc(Cl)ccc12 | –
– | 117 | Oc1nc2cc(Cl)ccc2c(O)c1-c1cccc(-c2ccccc2)c1 | –
38.5 | 2 | NCc1ccc(CC(=O)N[C@H]2C[C@H](C(=O)O)Nc3cc(Cl)cc(Cl)c32)cc1 | ED50 (Mus musculus [3]): 30 mg/kg; PBI [2]: 1.1
34.3 | 577 | Oc1nc2cc(Cl)ccc2c(O)c1-c1cccc(C#Cc2ccccc2)c1 | –
481 | 8 | Cc1ccc(-c2c(O)c3ccc(Cl)cc3[nH]c2=O)o1 | Cortex_Clearance (Rattus norvegicus): 4.4 ml s-1 (10e4*g)-1

IC50 (Glutamate NMDA receptor) [nM] | HSAI (Albumin) | SMILES | further results
12.2 | 118 | Oc1nc2cc(Cl)ccc2c(O)c1-c1cccc(OCc2ccccc2)c1 | –
6 | 571 | Oc1nc2cc(Cl)ccc2c(O)c1-c1cccc(C2=CCc3ccccc32)c1 | –
– | 213 | O=C(OCC#Cc1cccc(O)c1)c1c(O)c2ccc(Cl)cc2[nH]c1=O | –
9.6 | 76 | O=c1[nH]c2cc(Cl)ccc2c(O)c1-c1cccc(NCc2ccccc2)c1 | –
75.6 | 9 | O=C(O)c1cccc(-c2c(O)nc3cc(Cl)ccc3c2O)c1 | –
– | 28 | O=C(Cc1ccccc1)c1c(O)c2ccc(Cl)cc2[nH]c1=O | logP [1]: 1.66
– | 5 | O=C(O)c1cc(O)c2c(Cl)cc(Cl)cc2n1 | logP [1]: -0.44; PBI [2]: 26.5
24 | 24 | O=C(CC1CCc2cc(Br)cc3[nH]c(=O)c(=O)n1c23)Nc1ccccc1 (configuration not stated) | logP [1]: 2.78
1.95 | 837 | CCc1cc(Cl)cc2nc(O)c(-c3cccc(Oc4ccccc4)c3)c(O)c12 | –
1090 | 9 | O=C(c1cccs1)c1c(O)c2ccc(Cl)cc2[nH]c1=O | –
421 | 8 | COc1ccc(-c2c(O)c3ccc(Cl)cc3[nH]c2=O)cc1 | –
– | 3 | COC(=O)c1c(O)c2ccc(Cl)cc2[nH]c1=O | Cortex_Clearance (Rattus norvegicus): 2.8 ml s-1 (10e4*g)-1; PBI [2]: 5.4
7500 | 2 | O=c1[nH]c2ccccc2c(O)c1-c1ccccc1 | –
– | 3 | O=C(c1ccco1)c1c(O)nc2cc(Cl)ccc2c1O | –
16700 | – | CCOC(=O)c1c(O)c2ccc(Cl)cc2[nH]c1=O | logP [1]: 0.7
1 | 197 | O=C(/C=C/c1c(C(=O)O)[nH]c2cc(Cl)cc(Cl)c12)Nc1ccccc1 | logP [1]: 2.24
84 | 14 | Cc1cccc(-c2c(O)nc3cc(Cl)ccc3c2O)c1 | –
– | 159 | Oc1nc2cc(Cl)ccc2c(O)c1-c1ccc(Oc2ccccc2)cc1 | ED50 (Mus musculus [3]): 8.3 mg/kg
